Bioassay records as filed in PubChem BioAssay.
The list is not random: actives were taken first. Their share in the collection is about 3.1%.
SENP8 block-1: human SENP8 protease inhibitors, primary screen, biochemical, fluorescence, Nedd8 protein substrate, uHTS | Sentrin-specific protease 8 (Homo sapiens), Q96LD8 | recombinant SENP8 | inhibition, % at 20 µM | 360,000 tested, 0.64% active; in the data active = inhibition mostly above about 40%, no sharp cut-off; inactive = mostly below about 27%
Target sequence (Q96LD8 whole entry, looked up): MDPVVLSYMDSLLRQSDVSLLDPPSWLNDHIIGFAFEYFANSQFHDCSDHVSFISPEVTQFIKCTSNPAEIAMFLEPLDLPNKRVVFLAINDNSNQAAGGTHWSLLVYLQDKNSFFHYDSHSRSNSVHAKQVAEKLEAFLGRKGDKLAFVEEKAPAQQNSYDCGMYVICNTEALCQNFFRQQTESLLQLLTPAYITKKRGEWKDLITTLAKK
UBC13 polyUb: UBC13 polyubiquitin chain formation inhibitors, primary screen, biochemical, TR-FRET, uHTS; Ubiquitin-conjugating enzyme E2 N (Homo sapiens), P61088; inhibition, % at 20 µM; 330,000 tested, 0.47% active; AID 485273, 2010; in the data active = inhibition above about 45%, passing the limit was not always enough
SENP7 block: SENP7 protease inhibitors, primary screen, biochemical, luminescence, uHTS; recombinant SENP7, Z-RLRGG-aminoluciferin luminescence, 40 min; inhibition, % at 5 µM; 330,000 tested, 1.5% active;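 active = inhibition above about 50% at the single test dose, limit read from the data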;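 also: plate controls were DMSO with enzyme for no effect and no enzyme buffer wells for full effect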
Apaf1 inhib: inhibitors of human Apaf-1 apoptosome, primary screen, biochemical, DEVD-Rh110 fluorescence, uHTS; AID 489030, 2010; inhibition, % at 20 µM; 330,000 tested, 0.71% active; Apoptotic protease-activating factor 1 (Homo sapiens), O14727; reconstituted apoptosome caspase-3 activity; active = inhibition of at least 40% at 20 µM;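 also: plate controls were DMSO wells for no effect and DEVD-CHO caspase inhibitor wells for full effect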
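Material: reconstituted apoptosome with Apaf-1, cytochrome c, caspase-9, procaspase-3, dATP; medium: pH 7.5 Hepes buffer with CHAPS, BSA, DTT; also added: cytochrome c and DEVD-Rh110 substrate; timing: 30 min plus 50 min, RT; signal: Rh110 fluorescence intensity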
SENP8 block-2: SENP8 protease inhibitors, primary screen, biochemical, luminescence. Sentrin-specific protease 8 (Homo sapiens), Q96LD8. purified SENP8, Z-RLRGG-aminoluciferin cleavage. inhibition, % at 10 µM. 330,000 tested, 1.2% active; in the data active = inhibition above about 50%
SENP6 block: SENP6 protease inhibitors, primary screen, biochemical, luminescence, uHTS | AID 2599, 2010 | Recombinant SENP6 catalytic domain, aminoluciferin luminescence | 330,000 tested, 1.8% active | Sentrin-specific protease 6 (Homo sapiens), Q9GZR1 | inhibition, % at 10 µM;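 active = inhibition above about 50% at the single tested dose, limit read from the data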;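 also: plate controls were DMSO wells with enzyme for no effect and DMSO wells lacking enzyme for full effect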
SENP8 conf: SENP8 protease inhibitors, retest, confirmation, biochemical, luminescence, single concentration | shares compounds with SENP7 block | Recombinant SENP8, Z-RLRGG-aminoluciferin luminescence, 60 min | inhibition, % at 12.5 µM | 6,200 tested, 40% active | AID 488912, 2010;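 active = mean inhibition across replicates above about 50%, limit read from the data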
SENP6 conf: SENP6 protease inhibitors, confirmation, biochemical, luminescence, single concentration | shares compounds with SENP7 block | recombinant SENP6, Z-RLRGG-aminoluciferin luminescence | inhibition, % at 12.5 µM | 6,200 tested, 58% active
SENP7 confirm: SENP7 protease inhibitors, retest, confirmation, biochemical, luminescence, single concentration. shares compounds with SENP7 block. recombinant SENP7, Z-RLRGG-aminoluciferin luminescence, 40 min. inhibition, % at 12.5 µM. 6,200 tested, 69% active. AID 488917, 2010
Casp3 select: caspase-3 protease inhibitors, confirmation, selectivity assay for SENP inhibitor project, biochemical, single concentration; AID 488918, 2010; 6,200 tested, 60% active; purified caspase-3, Z-DEVD-aminoluciferin luminescence, 60 min; inhibition, % at 12.5 µM; shares compounds with SENP7 block;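 active = mean inhibition above about 50%, limit read from the data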;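 also: plate controls were enzyme with DMSO for no effect and wells without caspase-3 for full effect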
Target sequence (P42574 28-227 limits assumed): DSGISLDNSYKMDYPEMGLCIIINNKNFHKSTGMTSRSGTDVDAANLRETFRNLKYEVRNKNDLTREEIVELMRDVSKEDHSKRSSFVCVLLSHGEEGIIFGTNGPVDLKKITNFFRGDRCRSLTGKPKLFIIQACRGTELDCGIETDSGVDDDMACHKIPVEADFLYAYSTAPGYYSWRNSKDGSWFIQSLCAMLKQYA
Luc interf: interferes with luciferase luminescence in SENP counter-screen | 6,200 tested, 39% active | shares compounds with SENP7 block | inhibition, % at 12.5 µM | AID 488919 | Pre-incubated SENP8/Z-RLRGG-aminoluciferin, luciferase luminescence interference;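 active = mean inhibition above about 50% when retested at one dose, limit read from the data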;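 also: plate controls were DMSO wells with completed reaction for no effect and substrate without enzyme for full effect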
An asterisk follows results filed as active.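 The calls were made as follows, unless noted: active = mean inhibition above about 50% in the one-dose retest (limit read from the data); inactive = the rest.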

For C=C(C)[C@@H]1C2=CC(C(=O)OC)=C(C[C@H](C(=C)C)[C@H]3O[C@H]3C3=C[C@H]1OC3=O)O2 the results were SENP8 block-1 36.
For CCCCN(C)C(=O)c1sc(=O)n(Cc2ccc(Cl)c(Cl)c2)c1C the results were SENP8 block-1 -2.
Screening Cc1ccc(C(=O)Nc2scc(-c3ccccc3)c2C(=O)O)cc1 returned SENP8 block-1 -153, UBC13 polyUb -3, SENP7 block 70*, Apaf1 inhib 10, SENP8 block-2 93*, SENP6 block 94*, SENP8 conf 7, SENP6 conf 97*, SENP7 confirm 102*, Casp3 select 95* and Luc interf 95*.
Screening CCCc1ccc(OC(=O)c2ccc(O)cc2Cl)cc1 returned SENP8 block-1 11, UBC13 polyUb 6, SENP7 block 46, Apaf1 inhib -4, SENP8 block-2 66*, SENP6 block 61*, SENP8 conf 58*, SENP6 conf 73*, SENP7 confirm 90*, Casp3 select 23 and Luc interf 31.
Screening COc1ccc(C(=O)/C=C/c2ccccc2F)c(OC(=O)c2ccc([N+](=O)[O-])cc2)c1 returned SENP8 block-1 25, UBC13 polyUb 2, SENP7 block -8, Apaf1 inhib 10, SENP8 block-2 28, SENP6 block 60*, SENP8 conf 13, SENP6 conf 10, SENP7 confirm -6, Casp3 select 8 and Luc interf 4.
Screening O=C(Nc1ccc2ccccc2n1)c1ccc(Cl)cc1 returned SENP8 block-1 0, UBC13 polyUb 5, SENP7 block 72*, Apaf1 inhib 13, SENP8 block-2 50*, SENP6 block 56*, SENP8 conf 25, SENP6 conf 48, SENP7 confirm 59*, Casp3 select 59* and Luc interf 16.
Cc1ccc(-n2c(C)cc(C(=O)CSc3nncs3)c2C)cc1 was read as SENP8 block-1 16, UBC13 polyUb -2, SENP7 block 1, Apaf1 inhib 13, SENP8 block-2 6 and SENP6 block -14.
For CCOc1ccccc1NC(=O)c1cc2ccccc2oc1=O the results were SENP8 block-1 31, UBC13 polyUb -6, SENP7 block 8, Apaf1 inhib 1, SENP8 block-2 -6 and SENP6 block -24.
O=c1oc2ccccc2cc1-c1cn2cccnc2n1 was read as SENP8 block-1 -349, UBC13 polyUb -7, SENP7 block 47, Apaf1 inhib -4, SENP8 block-2 36, SENP6 block 58*, SENP8 conf 46, SENP6 conf 47, SENP7 confirm 82*, Casp3 select 82* and Luc interf 31.
